Measurements as given in ChEMBL document CHEMBL5058577, “EUbOPEN Chemogenomics Library 2 (Multiplex)” (2022).

Test system: Fibroblast
Assay: Multiplex assay against human fibroblast
Assay type: toxicity, cell-based
Outline: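 Values for tubulin, mitochondrial-mass and membrane-permeability phenotypes are per cents of cells with healthy nuclei. These cells were identified by CellPathfinder machine-learning gating of live cells that had been stained at seeding with Hoechst33342, BioTracker Green Microtubule Cytoskeleton Dye, MitoTracker Red and Annexin V Alexa Fluor 680 and imaged on a CQ1 microscope at 37°C and 5% CO2 after compound addition. The gating first set Hoechst high-intensity objects apart from normal cells, then split normal cells into healthy, pyknosed or fragmented nuclei, and pyknosed cells into mitotic or apoptotic.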

[1] = 12 h, 1 µM, compound concentration 1 uM, replicate 1
[2] = 12 h, 1 µM, compound concentration 1 uM, replicate 2
[3] = 12 h, 10 µM, compound concentration 10 uM, replicate 1
[4] = 12 h, 10 µM, compound concentration 10 uM, replicate 2
[5] = 24 h, 1 µM, compound concentration 1 uM, replicate 1
[6] = 24 h, 1 µM, compound concentration 1 uM, replicate 2
[7] = 24 h, 10 µM, compound concentration 10 uM, replicate 1
[8] = 24 h, 10 µM, compound concentration 10 uM, replicate 2
[9] = 48 h, 1 µM, compound concentration 1 uM, replicate 1
[10] = 48 h, 1 µM, compound concentration 1 uM, replicate 2
[11] = 48 h, 10 µM, compound concentration 10 uM, replicate 1
[12] = 48 h, 10 µM, compound concentration 10 uM, replicate 2

COc1ccccc1N1CCN(C[C@@H](C(=O)NC(C)(C)C)c2ccccc2)CC1.Cl.Cl
Population Apoptotic (%) [1]: 43%
Population Fragmented Nuclei (%) [1]: 12%
Population Healthy Nuclei (%) [1]: 70%
Population Hoechst High Intensity Objects (%) [1]: 2%
Population Membrane Permeable-Phenotype (%) [1]: 0%
Population Mitochondria Different-Phenotype (%) [1]: 8%
Population Mitotic Cells (%) [1]: 56%
Population Normal (%) [1]: 97%
Population Pyknosed Nuclei (%) [1]: 16%
Population Tubulin-Different-Phenotype (%) [1]: 37%
Total Cell Count [1]: 141
Population Apoptotic (%) [2]: 40%
Population Fragmented Nuclei (%) [2]: 25%
Population Healthy Nuclei (%) [2]: 43%
Population Hoechst High Intensity Objects (%) [2]: 5%
Population Mitochondria Different-Phenotype (%) [2]: 4%
Population Mitotic Cells (%) [2]: 60%
Population Normal (%) [2]: 94%
Population Pyknosed Nuclei (%) [2]: 30%
Population Tubulin-Different-Phenotype (%) [2]: 43%
Total Cell Count [2]: 155
Population Apoptotic (%) [3]: 50%
Population Fragmented Nuclei (%) [3]: 20%
Population Healthy Nuclei (%) [3]: 59%
Population Hoechst High Intensity Objects (%) [3]: 5%
Population Membrane Permeable-Phenotype (%) [3]: 1%
Population Mitochondria Different-Phenotype (%) [3]: 20%
Population Mitotic Cells (%) [3]: 50%
Population Normal (%) [3]: 94%
Population Pyknosed Nuclei (%) [3]: 20%
Population Tubulin-Different-Phenotype (%) [3]: 66%
Total Cell Count [3]: 134
Population Apoptotic (%) [4]: 48%
Population Fragmented Nuclei (%) [4]: 32%
Population Healthy Nuclei (%) [4]: 42%
Population Membrane Permeable-Phenotype (%) [4]: 6%
Population Mitochondria Different-Phenotype (%) [4]: 12%
Population Mitotic Cells (%) [4]: 51%
Population Pyknosed Nuclei (%) [4]: 24%
Population Tubulin-Different-Phenotype (%) [4]: 70%
Total Cell Count [4]: 116
Population Apoptotic (%) [5]: 50%
Population Fragmented Nuclei (%) [5]: 12%
Population Healthy Nuclei (%) [5]: 73%
Population Hoechst High Intensity Objects (%) [5]: 2%
Population Membrane Permeable-Phenotype (%) [5]: 0%
Population Mitochondria Different-Phenotype (%) [5]: 15%
Population Mitotic Cells (%) [5]: 50%
Population Normal (%) [5]: 97%
Population Pyknosed Nuclei (%) [5]: 14%
Population Tubulin-Different-Phenotype (%) [5]: 32%
Total Cell Count [5]: 143
Population Fragmented Nuclei (%) [6]: 24%
Population Healthy Nuclei (%) [6]: 55%
Population Hoechst High Intensity Objects (%) [6]: 3%
Population Membrane Permeable-Phenotype (%) [6]: 8%
Population Mitochondria Different-Phenotype (%) [6]: 3%
Population Normal (%) [6]: 96%
Population Pyknosed Nuclei (%) [6]: 19%
Population Tubulin-Different-Phenotype (%) [6]: 50%
Total Cell Count [6]: 151
Population Apoptotic (%) [7]: 83%
Population Fragmented Nuclei (%) [7]: 19%
Population Healthy Nuclei (%) [7]: 65%
Population Hoechst High Intensity Objects (%) [7]: 8%
Population Membrane Permeable-Phenotype (%) [7]: 0%
Population Mitochondria Different-Phenotype (%) [7]: 37%
Population Mitotic Cells (%) [7]: 16%
Population Normal (%) [7]: 91%
Population Pyknosed Nuclei (%) [7]: 14%
Population Tubulin-Different-Phenotype (%) [7]: 63%
Total Cell Count [7]: 132
Population Apoptotic (%) [8]: 40%
Population Fragmented Nuclei (%) [8]: 39%
Population Healthy Nuclei (%) [8]: 41%
Population Hoechst High Intensity Objects (%) [8]: 3%
Population Membrane Permeable-Phenotype (%) [8]: 8%
Population Mitochondria Different-Phenotype (%) [8]: 8%
Population Mitotic Cells (%) [8]: 59%
Population Normal (%) [8]: 96%
Population Pyknosed Nuclei (%) [8]: 19%
Population Tubulin-Different-Phenotype (%) [8]: 76%
Total Cell Count [8]: 116
Population Apoptotic (%) [9]: 84%
Population Fragmented Nuclei (%) [9]: 18%
Population Healthy Nuclei (%) [9]: 71%
Population Hoechst High Intensity Objects (%) [9]: 5%
Population Membrane Permeable-Phenotype (%) [9]: 1%
Population Mitochondria Different-Phenotype (%) [9]: 12%
Population Mitotic Cells (%) [9]: 15%
Population Normal (%) [9]: 94%
Population Pyknosed Nuclei (%) [9]: 10%
Population Tubulin-Different-Phenotype (%) [9]: 34%
Total Cell Count [9]: 138
Population Apoptotic (%) [10]: 60%
Population Fragmented Nuclei (%) [10]: 31%
Population Healthy Nuclei (%) [10]: 52%
Population Membrane Permeable-Phenotype (%) [10]: 5%
Population Mitochondria Different-Phenotype (%) [10]: 5%
Population Mitotic Cells (%) [10]: 40%
Population Pyknosed Nuclei (%) [10]: 15%
Population Tubulin-Different-Phenotype (%) [10]: 56%
Total Cell Count [10]: 171
Population Apoptotic (%) [11]: 84%
Population Fragmented Nuclei (%) [11]: 18%
Population Healthy Nuclei (%) [11]: 63%
Population Hoechst High Intensity Objects (%) [11]: 14%
Population Membrane Permeable-Phenotype (%) [11]: 0%
Population Mitochondria Different-Phenotype (%) [11]: 34%
Population Mitotic Cells (%) [11]: 15%
Population Normal (%) [11]: 85%
Population Pyknosed Nuclei (%) [11]: 18%
Population Tubulin-Different-Phenotype (%) [11]: 65%
Total Cell Count [11]: 122
Population Apoptotic (%) [12]: 44%
Population Fragmented Nuclei (%) [12]: 50%
Population Healthy Nuclei (%) [12]: 41%
Population Hoechst High Intensity Objects (%) [12]: 3%
Population Membrane Permeable-Phenotype (%) [12]: 8%
Population Mitochondria Different-Phenotype (%) [12]: 8%
Population Mitotic Cells (%) [12]: 55%
Population Normal (%) [12]: 96%
Population Pyknosed Nuclei (%) [12]: 7%
Population Tubulin-Different-Phenotype (%) [12]: 67%
